Experimental data from ChEMBL document CHEMBL2331251, “Synthesis and biological evaluation of nucleoside analogues than contain silatrane on the basis of the structure of acyclovir (ACV) as novel inhibitors of hepatitis B virus (HBV)” (Bioorg Med Chem Lett, 2013).
pIC50: −log10 of the molar value. The source made the active and inactive calls. The calls are words filed in the database; no cut-off is given here.

Key:
[1] = tested on: Hepatitis B virus; experiment: Antiviral activity against Hepatitis B virus transfected in human HepG2.2.15 cells assessed as inhibition of HBsAg secretion after 6 days by ELISA; assay type: functional, organism-based; conditions: HepG2 2.2.15, 144 h
Outline: (§1)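 HepG2.2.15 cells in DMEM with 10% FBS at 37 °C, 5% CO2, seeded at about 5 × 10⁵/well. After 24 h, compound was added at a range of concentrations, and media were replaced every 2 days for 6 days. Media were spun at 5000 rpm for 10 min, and secreted HBsAg and HBeAg were measured by ELISA. IC50 is the mean ± SD of three independent experiments.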

[2] = tested on: Hepatitis B virus; experiment: Antiviral activity against Hepatitis B virus transfected in human HepG2.2.15 cells assessed as inhibition of HBeAg secretion after 6 days by ELISA; assay type: functional, organism-based; conditions: HepG2 2.2.15, 144 h; outline: as §1
[3] = Cytotoxicity against human HepG2.2.15 cells assessed as reduction in number of viable cells after 3 days by MTT assay; assay type: cell-based, HepG2 2.2.15
Outline: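 Confluent HepG2.2.15 cultures were exposed to test compounds for 3 days, with six cultures for each of two dilutions. MTT (5 g/l) was added 4 h before the end, cells were dissolved in DMSO, and OD was read at 570 nm. CC50 (50% reduction in viable cells or OD) was calculated by the Berkson logit method. Mean ± SD of three independent experiments.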

[4] = tested on: Mus musculus; experiment: Immunoregulatory activity in Hepatitis B virus infected transgenic mouse assessed as increase in CD4+ population in peripheral blood at 100 mg/kg qd for 1 month by flow cytometry (reference value: 13.6 +/-2.7%); assay type: functional
[5] = tested on: Mus musculus; experiment: Immunoregulatory activity in Hepatitis B virus infected transgenic mouse assessed as increase in cytokine IL-2 mRNA level in liver at 100 mg/kg qd for 1 month by qPCR analysis; assay type: functional, organism-based; design: dose 100 mg/kg
Outline: (§2)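 Liver IFN-γ and IL-2 mRNA were measured by qPCR with mouse-specific primers, normalized to GAPDH, 40 cycles, in duplicate. HBV transgenic mice (10 per group) had been dosed at 100 mg/kg once daily for one month in 0.1% DMSO, and livers were taken at day 30. Mean ± SD of 10 mice.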

[6] = tested on: Mus musculus; experiment: Immunoregulatory activity in Hepatitis B virus infected transgenic mouse assessed as increase in cytokine IFN gamma level in serum at 100 mg/kg qd for 1 month by ELISA; assay type: functional, organism-based; design: dose 100 mg/kg
Outline: (§3)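 Serum IFN-γ and IL-2 were measured by ELISA in HBV transgenic mice (10 per group) after 100 mg/kg once daily for one month in 0.1% DMSO, with sera collected at day 30. Mean ± SD of 10 mice.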

[7] = tested on: Mus musculus; experiment: Immunoregulatory activity in Hepatitis B virus infected transgenic mouse assessed as increase in CD3+ population in peripheral blood at 100 mg/kg qd for 1 month by flow cytometry (reference value: 30.1 +/-2.9%); assay type: functional
[8] = tested on: Mus musculus; experiment: Immunoregulatory activity in Hepatitis B virus infected transgenic mouse assessed as increase in cytokine IL-2 level in serum at 100 mg/kg qd for 1 month by ELISA; assay type: functional, organism-based; design: dose 100 mg/kg; outline: as §3
[9] = tested on: Mus musculus; experiment: Immunoregulatory activity in Hepatitis B virus infected transgenic mouse assessed as increase in CD4+/CD8+ population in peripheral blood at 100 mg/kg qd for 1 month by flow cytometry (reference value: 0.9 +/-0.2%); assay type: functional
[10] = tested on: Hepatitis B virus; experiment: Antiviral activity against Hepatitis B virus infected in transgenic mouse assessed as decrease in serum HBeAg level at 100 mg/kg qd for 1 month by ELISA; assay type: functional, organism-based; design: dose 100 mg/kg
Outline: (§4)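 HBV transgenic mice (C57BL/6 background, 3.2 Kb HBV DNA, backcrossed to C57BL/6J), 8 weeks old, equal numbers of each sex, matched for serum HBsAg. Ten per group. Dosed 100 mg/kg once daily for one month in 0.1% DMSO. Groups included saline and 0.1% DMSO. Sera were taken at day 30, and HBsAg and HBeAg were measured by ELISA kit. Mean ± SD of 10 mice.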

[11] = tested on: Mus musculus; experiment: Immunoregulatory activity in Hepatitis B virus infected transgenic mouse assessed as increase in CD8+ population in peripheral blood at 100 mg/kg qd for 1 month by flow cytometry (reference value: 14.1 +/-1.4%); assay type: functional
[12] = tested on: Hepatitis B virus; experiment: Antiviral activity against Hepatitis B virus infected in transgenic mouse assessed as decrease in serum HBsAg level at 100 mg/kg qd for 1 month by ELISA; assay type: functional, organism-based; design: dose 100 mg/kg; outline: as §4
[13] = tested on: Mus musculus; experiment: Immunoregulatory activity in Hepatitis B virus infected transgenic mouse assessed as increase in cytokine IFN gamma mRNA level in liver at 100 mg/kg qd for 1 month by qPCR analysis; assay type: functional, organism-based; design: dose 100 mg/kg; outline: as §2
[14] = tested on: Hepatitis B virus; experiment: Antiviral activity against Hepatitis B virus infected in transgenic mouse assessed as decrease in viral DNA level in liver at 100 mg/kg qd for 1 month by qPCR analysis; assay type: functional, organism-based; design: dose 100 mg/kg
Outline: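 HBV transgenic mice, 8 weeks old, sex- and HBsAg-matched, 10 per group. Given 100 mg/kg daily for one month, solubilized with 0.1% DMSO. Livers were harvested after 30 days. HBV DNA was extracted and quantified by qPCR with a commercial HBV DNA kit, 40 cycles, normalized to GAPDH, run in duplicate. Mean ± SD of 10 mice.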

SMILES | pIC50 [1] | pIC50 [2] | CC50 at 72 h [3] | Activity [4] | Activity [5] | Activity [6] | Activity [7] | Activity [8] | Activity [9] | inhibition [10] | Activity [11] | inhibition [12] | Activity [13] | inhibition [14]
CC1CN2CC(C)O[Si](CCCNC(=O)CCCC(=O)OCCOCn3cnc4c(=O)[nH]c(N)nc43)(OC[C@@H]2C)O1 (stereo partly specified) | 3.85 | 3.31 | 732 µM |  |  |  |  |  |  |  |  |  |  | 
Nc1ccn([C@@H]2CS[C@H](CO)O2)c(=O)n1 [LAMIVUDINE] | 3.39 | < 3.00 | > 1000 µM | 19.3% | Active | Active | 34.1% | Active | 1.2% |  | 16.7% |  | Active | Active
Nc1nc2c(ncn2COCCO)c(=O)[nH]1 [ACYCLOVIR] | < 3.00 | < 3.00 | 630 µM | 18.7% | Active | Active | 31.2% | Active | 1.2% |  | 15.1% |  | Active | 

Compounds with a higher pIC50 [1], results first:

pIC50 [1] | pIC50 [2] | SMILES | CC50 at 72 h [3] | Activity [4] | Activity [5] | Activity [6] | Activity [7] | Activity [8] | Activity [9] | inhibition [10] | Activity [11] | inhibition [12] | Activity [13] | inhibition [14]
4.04 | 3.80 | Nc1nc2c(ncn2COCCOC(=O)CCCC(=O)NCCC[Si]23OCCN(CCO2)CCO3)c(=O)[nH]1 | 570 µM |  |  |  |  |  |  |  |  |  |  | 
4.10 | 3.90 | Nc1nc2c(ncn2COCCOC(=O)CCC(=O)NCCC[Si]23OCCN(CCO2)CCO3)c(=O)[nH]1 | 485 µM |  |  |  |  |  |  |  |  |  |  | 
4.46 | 4.05 | CC1CN2CC(C)O[Si](CCCNC(=O)CCC(=O)OCCOCn3cnc4c(=O)[nH]c(N)nc43)(O1)O[C@@H](C)C2 (stereo partly specified) | 467 µM | 33% | Active | Active | 48.3% | Active | 1.6% | Active | 20.6% | Active | Active | Active
